According to ChEMBL document CHEMBL3259792 (Eur J Med Chem, 2014):

What was measured:
[1] = system: Human immunodeficiency virus 1; assay: Ratio of EC50 for HIV1 harboring reverse transcriptase Y188L mutant to EC50 for wild type HIV1 NL4.3; type: functional
In short: (§1)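 Fold change is the EC50 against the named mutant strain divided by the EC50 against wild-type HIV-1 NL4-3. […] Means of 2–3 independent experiments in triplicate.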

[2] = system: Human immunodeficiency virus 1; assay: Antiviral activity against HIV1 harboring reverse transcriptase Y181C mutant infected in human MT4 cells assessed as inhibition of virus-induced cell death measured after 5 days of infection by MTT method; type: functional, organism-based; settings: Human immunodeficiency virus 1, MT4, 120 h
In short: (§2)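 MT-4 cells infected with the named NNRTI-resistant HIV-1 RT mutant strain, in the presence of a range of compound concentrations. Viable cells counted at day 5 post-infection by tetrazolium (MTT) colorimetry. […] Mean of 2–3 independent experiments, each in triplicate.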

[3] = system: Human immunodeficiency virus 1; assay: Ratio of EC50 for HIV1 harboring reverse transcriptase Y181C mutant to EC50 for wild type HIV1 NL4.3; type: functional; in short: as §1
[4] = system: Human immunodeficiency virus 1; assay: Antiviral activity against HIV1 harboring reverse transcriptase […] mutant infected in human MT4 cells assessed as inhibition of virus-induced cell death measured after 5 days of infection by MTT method; type: functional, organism-based; settings: Human immunodeficiency virus 1, MT4, 120 h; in short: as §2
[5] = system: Human immunodeficiency virus 1; assay: Ratio of EC50 for HIV1 harboring reverse transcriptase […] mutant to EC50 for wild type HIV1 NL4.3; type: functional; in short: as §1
[6] = system: Human immunodeficiency virus 1; assay: Ratio of EC50 for HIV1 harboring reverse transcriptase K103N/Y181C double mutant to EC50 for wild type HIV1 NL4.3; type: functional; in short: as §1
[7] = system: Human immunodeficiency virus 1; assay: Antiviral activity against HIV1 harboring reverse transcriptase Y188L mutant infected in human MT4 cells assessed as inhibition of virus-induced cell death measured after 5 days of infection by MTT method; type: functional, organism-based; settings: Human immunodeficiency virus 1, MT4, 120 h; in short: as §2
[8] = system: Human immunodeficiency virus 1; assay: Antiviral activity against HIV1 3B infected in human CEM cells assessed as protection of cells monitored by giant cell formation by microscopy; type: functional, organism-based; settings: Human immunodeficiency virus 1, 3B, CCRF-CEM
In short: (§3)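 Human CEM cultures (~3 × 10⁵ cells/mL) infected with ~100 CCID₅₀ per mL of HIV-1 IIIB or HIV-2 ROD, seeded with serial compound dilutions. Incubated 4 days at 37 °C; syncytium (giant cell) formation scored by microscopy. EC₅₀ = concentration protecting cells from viral cytopathicity by 50%. Means of two to three independent experiments, each in triplicate.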

[9] = system: Human immunodeficiency virus 1; assay: Antiviral activity against HIV1 harboring reverse transcriptase K103N mutant infected in human MT4 cells assessed as inhibition of virus-induced cell death measured after 5 days of infection by MTT method; type: functional, organism-based; settings: Human immunodeficiency virus 1, MT4, 120 h; in short: as §2
[10] = system: Human immunodeficiency virus 1; assay: Ratio of EC50 for HIV1 harboring reverse transcriptase K103N mutant to EC50 for wild type HIV1 3B; type: functional
[11] = system: Human immunodeficiency virus 1; assay: Antiviral activity against HIV1 harboring reverse transcriptase K103N/Y181C double mutant infected in human MT4 cells assessed as inhibition of virus-induced cell death measured after 5 days of infection by MTT method; type: functional, organism-based; settings: Human immunodeficiency virus 1, MT4, 120 h; in short: as §2
[12] = Cytotoxicity against human MT4 cells assessed as cell viability by MTT assay; type: cell-based
In short: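 Mock-infected MT-4 cells exposed to a range of compound concentrations. Viable cells measured by MTT colorimetry at day 5. CC₅₀ = concentration causing 50% death of non-infected cells. Means of two to three independent experiments, each in triplicate.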

[13] = system: Human immunodeficiency virus 1; assay: Antiviral activity against HIV1 NL4.3 infected in human MT4 cells assessed as inhibition of virus-induced cell death measured after 5 days of infection by MTT method; type: functional, organism-based; settings: Human immunodeficiency virus 1, NL4.3, MT4, 120 h
In short: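 Lymphoid MT-4 cells (NIH AIDS Reagent Program) infected with HIV-1 NL4-3 in the presence of varying compound concentrations. On day 5 post-infection, viable cells were counted by MTT tetrazolium colorimetry. EC₅₀ = concentration inhibiting virus-induced cell death by 50%. Means of two to three independent experiments, each in triplicate.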

[14] = system: Human immunodeficiency virus 1; assay: Ratio of EC50 for HIV1 harboring reverse transcriptase K103N mutant to EC50 for wild type HIV1 NL4.3; type: functional; in short: as §1
[15] = target: Human immunodeficiency virus type 1 reverse transcriptase (Human immunodeficiency virus 1, UniProt Q72547, K103N); assay: Inhibition of HIV1 wild-type reverse transcriptase K103N mutant using [3H]dTTP by scintillation counting
[16] = system: Human immunodeficiency virus 1; assay: Ratio of efavirenz EC50 to compound EC50 for HIV1 harboring reverse transcriptase K103N mutant infected in human MT4 cells; type: functional
[17] = target: T1, Human immunodeficiency virus type 1 reverse transcriptase (Human immunodeficiency virus 1, UniProt Q72547); assay: Inhibition of HIV1 wild-type reverse transcriptase using [3H]dTTP by scintillation counting
[18] = target: T1, Human immunodeficiency virus type 1 reverse transcriptase; assay: Inhibition of HIV1 wild-type reverse transcriptase Y181I/Y181C mutant using [3H]dTTP by scintillation counting
[19] = system: Human immunodeficiency virus 1; assay: Ratio of efavirenz EC50 to compound EC50 for HIV1 harboring reverse transcriptase Y188L mutant infected in human MT4 cells; type: functional
[20] = system: Human immunodeficiency virus 1; assay: Ratio of AZT EC50 to compound EC50 for HIV1 harboring reverse transcriptase K103N mutant infected in human MT4 cells; type: functional
[21] = target: Human immunodeficiency virus type 1 reverse transcriptase (Human immunodeficiency virus 1, UniProt Q72547, L100I); assay: Inhibition of HIV1 wild-type reverse transcriptase L100I mutant using [3H]dTTP by scintillation counting
In short: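 RNA-dependent DNA polymerase activity of recombinant RT (2–4 nM) on poly(rA)/oligo(dT) 10:1 with [3H]dTTP (1 Ci/mmol). Incubation at 37 °C. Acid-insoluble radioactivity collected on GF/C filters after 5% cold TCA, counted by scintillation.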

[22] = Selectivity index, ratio of CC50 for human MT4 cells to EC50 for HIV1 NL4.3 infected in human MT4 cells; type: toxicity, cell-based; settings: read-out: Ratio CC50/EC50
In short: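 Ratio CC₅₀/EC₅₀. CC₅₀ is from mock-infected MT-4 cells and EC₅₀ from HIV-1 NL4-3-infected MT-4 cells, both read by MTT at day 5 post-infection.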

[23] = system: Human immunodeficiency virus 2; assay: Antiviral activity against HIV-2 ROD infected in human CEM cells assessed as protection of cells monitored by giant cell formation by microscopy; type: functional, organism-based; settings: Human immunodeficiency virus 2, ISOLATE ROD, CCRF-CEM; in short: as §3
[24] = system: Human immunodeficiency virus 1; assay: Ratio of efavirenz EC50 to compound EC50 for HIV1 harboring reverse transcriptase L100I mutant infected in human MT4 cells; type: functional
[25] = system: Human immunodeficiency virus 1; assay: Ratio of efavirenz EC50 to compound EC50 for HIV1 harboring reverse transcriptase Y181C mutant infected in human MT4 cells; type: functional

For `Cc1cc(C)cc(S(=O)(=O)c2c(C(=O)NC(C)Cc3ccccc3)[nH]c3ccc(Cl)cc23)c1` (racemic), which “Ratio EC50” value [1] is on record?
Its value is >11.

What about the EC50 [2] of the same compound?
Its EC50 is > 1000 nM.

What about the “Ratio EC50” value [3] of the same compound?
The value was >11.

What about the EC50 [4] of the same compound?
The EC50 was 380 nM.

What about the “Ratio EC50” value [5] of the same compound?
The value was 4.2.

And the “Ratio EC50” value [6]?
The value was 23.

And the EC50 [7]?
The EC50 was > 1000 nM.

What about the EC50 [8] of the same compound?
Its EC50 is 91 nM.

And the EC50 [9]?
The EC50 was 530 nM.

And the “Ratio EC50” value [10]?
The value was 5.8.

And the EC50 [11]?
The EC50 was > 2080 nM.

Which CC50 [12] does the source give for `Cc1cc(C)cc(S(=O)(=O)c2c(C(=O)NCc3ccc(N)cc3)[nH]c3ccc(Cl)cc23)c1` here?
The CC50 was 6370 nM.

And the “Ratio EC50” value [1]?
Its value is 2338.

What about the EC50 [2] of the same compound?
The EC50 was 11 nM.

And the EC50 [13]?
The EC50 was 0.21 nM.

What about the “Ratio EC50” value [14] of the same compound?
The value was 20.

What about the IC50 [15] of the same compound?
The IC50 was 34 nM.

What about the “Ratio EC50” value [3] of the same compound?
The value was 52.

And the Ratio EC50 [16]?
Its Ratio EC50 is > 546.

And the IC50 [17]?
The IC50 was 7.7 nM.

And the “Ratio EC50” value [6]?
Its value is 2847.

And the EC50 [7]?
Its EC50 is 491 nM.

What about the EC50 [9] of the same compound?
The EC50 was 4.2 nM.

What about the IC50 [18] of the same compound?
Its IC50 is 201 nM.

What about the EC50 [11] of the same compound?
The EC50 was 598 nM.

What about the “Ratio EC50” value [19] of the same compound?
Its value is 1.5.

And the “Ratio EC50” value [20]?
The value was >3.

What does the source list for `Cc1cc(C)cc(S(=O)(=O)c2c(C(=O)NCc3cccc(F)c3)[nH]c3ccc(Cl)cc23)c1`?
CC50 [12]: > 53100 nM; EC50 [2]: 4.3 nM; EC50 [13]: 0.68 nM; IC50 [21]: 40 nM; Ratio EC50 [14]: 6.5; IC50 [15]: 160 nM; Ratio EC50 [3]: 6.3; EC50 [4]: 5 nM; Ratio EC50 [16]: >546; IC50 [17]: 70 nM; Ratio EC50 [5]: 7.4; selectivity ratio [22]: > 78100; EC50 [23]: > 10000 nM; Ratio EC50 [6]: 20391; EC50 [8]: 4.3 nM; Ratio EC50 [24]: 10; Ratio EC50 [25]: 37; EC50 [9]: 4.4 nM; IC50 [18]: > 20000 nM; EC50 [11]: 13900 nM; Ratio EC50 [20]: > 3
